Source: ChEMBL document CHEMBL1134472, “Synthesis and NMR-driven conformational analysis of taxol analogues conformationally constrained on the C13 side chain” (2001)
Activity calls are given as the source filed them. No cut-off for these calls is given here.

Columns and labels:
[1] = molecular target: Tubulin alpha chain (Sus scrofa) (UniProt P02550); experiment: Tubulin binding with reference to taxol was determined by tubulin assembly assay
Summary of the method: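 Activity is the ED50 in a tubulin assembly assay, given as a ratio to the paclitaxel ED50 from the same assay.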

MCF7 = experiment: Cytotoxicity against MCF-7 cells with reference to taxol; type: functional; conditions: Homo sapiens
Summary of the method: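 Result is the test compound's ED50 in MCF7 cells divided by the paclitaxel ED50 from the same cytotoxicity assay.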

Tubulin alpha chain (Sus scrofa), sequence (P02550 whole entry, looked up): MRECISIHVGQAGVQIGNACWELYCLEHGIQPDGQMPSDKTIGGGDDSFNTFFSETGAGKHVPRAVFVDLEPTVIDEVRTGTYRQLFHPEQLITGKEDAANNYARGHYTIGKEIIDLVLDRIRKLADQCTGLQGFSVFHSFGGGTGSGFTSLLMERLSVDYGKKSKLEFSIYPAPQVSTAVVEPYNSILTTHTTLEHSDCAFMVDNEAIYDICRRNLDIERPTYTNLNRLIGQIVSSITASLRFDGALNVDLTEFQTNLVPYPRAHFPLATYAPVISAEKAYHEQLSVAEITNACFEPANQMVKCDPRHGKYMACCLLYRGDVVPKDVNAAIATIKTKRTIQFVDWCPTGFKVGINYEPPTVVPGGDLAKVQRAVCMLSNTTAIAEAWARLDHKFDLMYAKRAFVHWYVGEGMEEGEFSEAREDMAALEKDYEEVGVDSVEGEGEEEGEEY

ED50/ED50(Taxol) (dimensionless ratio) [1]	ED50 [1]	Compound	ED50/ED50(Taxol) (MCF7) [dimensionless ratio]
7		CC(=O)O[C@@]12CO[C@@H]1C[C@H](O)[C@@]1(C)C(=O)[C@H](O)C3=C(C)C(OC(=O)[C@@]4(O)Cc5ccccc5[C@@H]4NC(=O)OC(C)(C)C)C[C@@](O)([C@@H](OC(=O)c4ccccc4)[C@H]21)C3(C)C (stereo not given in full)	
30		CC(=O)O[C@@]12CO[C@@H]1C[C@H](O)[C@@]1(C)C(=O)[C@H](O)C3=C(C)C(OC(=O)[C@@]4(O)CCc5ccccc5[C@@H]4NC(=O)OC(C)(C)C)C[C@@](O)([C@@H](OC(=O)c4ccccc4)[C@H]21)C3(C)C (stereo not given in full)	239
4		CC(=O)O[C@H]1C(=O)[C@@]2(C)[C@H]([C@H](OC(=O)c3ccccc3)[C@]3(O)CC(OC(=O)[C@@]4(O)Cc5ccccc5[C@@H]4NC(=O)c4ccccc4)C(C)=C1C3(C)C)[C@]1(OC(C)=O)CO[C@@H]1C[C@@H]2O (stereo not given in full)	9
		CC(=O)O[C@H]1C(=O)[C@@]2(C)[C@H]([C@H](OC(=O)c3ccccc3)[C@]3(O)C[C@H](OC(=O)[C@H](O)[C@@H](NC(=O)c4ccccc4)c4ccccc4)C(C)=C1C3(C)C)[C@]1(OC(C)=O)CO[C@@H]1C[C@@H]2O [PACLITAXEL]	4
42		CC(=O)O[C@H]1C(=O)[C@@]2(C)[C@H]([C@H](OC(=O)c3ccccc3)[C@]3(O)CC(OC(=O)[C@@]4(O)CCc5ccccc5[C@@H]4NC(=O)c4ccccc4)C(C)=C1C3(C)C)[C@]1(OC(C)=O)CO[C@@H]1C[C@@H]2O (stereo not given in full)	333
	inactive	CC(=O)O[C@H]1C(=O)[C@@]2(C)[C@H]([C@H](OC(=O)c3ccccc3)[C@]3(O)CC(OC(=O)[C@]4(O)Cc5ccccc5[C@@H]4NC(=O)c4ccccc4)C(C)=C1C3(C)C)[C@]1(OC(C)=O)CO[C@@H]1C[C@@H]2O (stereo not given in full)	1600
